The RNAGym collection of RNA variant scans (doi:10.1126/science.aae0568)
This sample holds only a part of the variants without activity.

B1: tRNA (parent)
chain: GUUCCGUUGGCGUAAUGGUAACGCGUCUCCCUCCUAAGGAGAAGACUGCGGGUUCGAGUCCCGUACGGAACG

Variants of: B1
Test: yeast fitness relative to wild type (ratio to wild type); higher = fitter; tRNA-Arg(CCU), competitive growth, 37 C, YPD
Procedure, shortened: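 Changes in genotype frequencies gave Darwinian fitness relative to wild type. Frequencies were read by 100-nucleotide paired-end sequencing of gene amplicons before and after pooled Saccharomyces cerevisiae strains, carrying tRNA-Arg(CCU) gene variants at the native locus, were competed in YPD at 37°C for 24 hours in six replicates. A genotype was kept only with ≥ 100 starting reads, and estimates < 0.5 were set to 0.5.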

Row | Variant | yeast fitness
1 | G6A G52C A65U G67C | ≤ 0.5
2 | G6A U7G C24A U26C | ≤ 0.5
3 | G6A U8A A14C A21U A40G | ≤ 0.5
4 | G6A U8C A14U | 0.564
5 | G6A U8C A20C C27U | ≤ 0.5
6 | G6A U8C A42C A45U A57G A70C | ≤ 0.5
7 | G6A U8C U19A U53C | ≤ 0.5
8 | G6A U13A C46G | ≤ 0.5
9 | G6A U13C A14U C30U A69U | ≤ 0.5
10 | G6A U13G | 0.731
11 | G6A U13G A42C | 0.711
12 | G6A U13G C27U | 0.539
13 | G6A U13G C55A | ≤ 0.5
14 | G6A U13G G50C | 0.538
15 | G6A U16A G25C | 0.644
16 | G6A U16A G63A | 0.569
17 | G6A U16C G67C | ≤ 0.5
18 | G6A U16G | 0.85
19 | G6A U19A U53A | ≤ 0.5
20 | G6A U19A U53A C60A A69U | ≤ 0.5
21 | G6A U19C A20U C22U C27G | ≤ 0.5
22 | G6A U19G A42G | ≤ 0.5
23 | G6A U26C C62U | ≤ 0.5
24 | G6A U26G A36U | ≤ 0.5

Row | Variant | yeast fitness
25 | G6A U26G G48A C61U | 0.684
26 | G6A U28G C34U | ≤ 0.5
27 | G6A U32A | 0.809
28 | G6A U35A A40U G41C C49A | ≤ 0.5
29 | G6A U54A C62U A65G G68A | 0.548
30 | G6A U54G | 0.611
31 | G6A U59C G68A | 0.567
32 | G6A U64G | 0.795
33 | G6C A14C C24U C29A G39C | ≤ 0.5
34 | G6C A14C C29U C34G C46U C49U C66A G68C | ≤ 0.5
35 | G6C A14G A20C C31A U64A G67A | ≤ 0.5
36 | G6C A14U C66U A69C | ≤ 0.5
37 | G6C A15C A21C C34U A37U | 0.502
38 | G6C A15C C31G C33G C55U C61U | ≤ 0.5
39 | G6C A15G C22A C29G A37C G50C C66U | ≤ 0.5
40 | G6C A15G G56C | ≤ 0.5
41 | G6C A15G G58C G68A | ≤ 0.5
42 | G6C A15U C60G C66U | ≤ 0.5
43 | G6C A15U G23C C31G A37G G56C | ≤ 0.5
44 | G6C A15U G23C C31G G41C G48C A69U | 0.562
45 | G6C A20C C66G | 0.957
46 | G6C A20G A42C A45C | ≤ 0.5
47 | G6C A20G C22A C31G | ≤ 0.5
48 | G6C A20G G52A | ≤ 0.5

Row | Variant | yeast fitness
49 | G6C A20U A21G A37U C60G C62G | ≤ 0.5
50 | G6C A20U C30G C66U | ≤ 0.5
51 | G6C A36C A40G G48A A65U C66U A69U | ≤ 0.5
52 | G6C A36C U64A | 0.539
53 | G6C A36U A65U | ≤ 0.5
54 | G6C A36U G39A | ≤ 0.5
55 | G6C A37C C62A A69C | ≤ 0.5
56 | G6C A37C G51A G52A U53C C62A | 0.561
57 | G6C A37G A40U A45C | 0.702
58 | G6C A37G A43C C62U | ≤ 0.5
59 | G6C A37G C60G A65U | ≤ 0.5
60 | G6C A37G C60U A65G | ≤ 0.5
61 | G6C A37U C49U A69U | 0.585
62 | G6C A40C A45C | ≤ 0.5
63 | G6C A40G | 0.767
64 | G6C A40G C60U C61U | 0.513
65 | G6C A42C A43U | ≤ 0.5
66 | G6C A42C C49U C55U | 0.578
67 | G6C A42C C49U C66A | ≤ 0.5
68 | G6C A42G A70U | 0.548
69 | G6C A42U | 0.739
70 | G6C A45C | 0.614
71 | G6C A45G G58A | 0.607
72 | G6C A57U | 0.663

Row | Variant | yeast fitness
73 | G6C A65U | 0.917
74 | G6C C11A A43U G48C | ≤ 0.5
75 | G6C C11A C22U | 0.573
76 | G6C C11G A14U C22U G44A C55A G63A | ≤ 0.5
77 | G6C C11G A15C G25C C27G C30G G38C A70G | ≤ 0.5
78 | G6C C11G A15G G68C | 0.503
79 | G6C C11G A21G C29G A40C | ≤ 0.5
80 | G6C C11G C27U A42G | ≤ 0.5
81 | G6C C11G C33U | ≤ 0.5
82 | G6C C11U A15G A21U C30G G44A G52A | 0.791
83 | G6C C11U A20C | ≤ 0.5
84 | G6C C11U A21C | 0.671
85 | G6C C11U C27G G41C C61A | ≤ 0.5
86 | G6C C22A A57U | ≤ 0.5
87 | G6C C22A G41A G44C C49U | ≤ 0.5
88 | G6C C22A U28A U53G | ≤ 0.5
89 | G6C C22G | 0.761
90 | G6C C22G A37U A43G C62G | 0.509
91 | G6C C22U C24G C27U C29A C30U C31G A70C | ≤ 0.5
92 | G6C C22U C24G C27U C29A C30U C31G G58A | ≤ 0.5
93 | G6C C22U C30A C49U G52C | 0.683
94 | G6C C24A C46G | 0.59
95 | G6C C24G C34U U53C C55G C62A A70U | ≤ 0.5
96 | G6C C24U C49U G56C | 0.52

Row | Variant | yeast fitness
97 | G6C C24U G38C A40G | ≤ 0.5
98 | G6C C29G U35C A57G | ≤ 0.5
99 | G6C C30A A45G C55G A57U C62G U64C | ≤ 0.5
100 | G6C C30U U59G C61A | 0.575
101 | G6C C31A A65G C66U | 0.594
102 | G6C C31G C33G U47C G51A C66U | ≤ 0.5
103 | G6C C33G C34U U64A | 0.684
104 | G6C C33U G52A | ≤ 0.5
105 | G6C C34G | 0.717
106 | G6C C34U A43G G48A A57G | ≤ 0.5
107 | G6C C46G A57G C62U C66U | ≤ 0.5
108 | G6C C46G C62U C66U | 0.533
109 | G6C C49G | 0.776
110 | G6C C60G A65U | ≤ 0.5
111 | G6C C60U | 0.712
112 | G6C C61G G68A | ≤ 0.5
113 | G6C C61U A70G | 0.554
114 | G6C C62A | 0.798
115 | G6C G10C A69C | 0.589
116 | G6C G12A C24G G58C | ≤ 0.5
117 | G6C G12A G51C C66U | ≤ 0.5
118 | G6C G17A A36U C46A C66A | 0.512
119 | G6C G17A C30U A42C G52C G63A A65U | ≤ 0.5
120 | G6C G17C C34U C46A U64A | 0.597

Row | Variant | yeast fitness
121 | G6C G23A A70U | ≤ 0.5
122 | G6C G23A C34G | ≤ 0.5
123 | G6C G23C C24A G52A C55U | ≤ 0.5
124 | G6C G38A | 0.84
125 | G6C G39A | 0.86
126 | G6C G39C G51A | 0.741
127 | G6C G39C G52A U53A | ≤ 0.5
128 | G6C G41C C62U | ≤ 0.5
129 | G6C G48C | 0.837
130 | G6C G50C C62G C66U | 0.673
131 | G6C G51A G58A | 0.652
132 | G6C G52A | 0.683
133 | G6C G52C | 0.653
134 | G6C G56A C60G | ≤ 0.5
135 | G6C G56A G67A | 0.588
136 | G6C U7A C29A G51C | ≤ 0.5
137 | G6C U7A U64G | ≤ 0.5
138 | G6C U7C C27U | ≤ 0.5
139 | G6C U7C G9C | ≤ 0.5
140 | G6C U7C G9C A65G | ≤ 0.5
141 | G6C U7G C24U C27A A57G | ≤ 0.5
142 | G6C U7G U19A C27G U53A | 0.612
143 | G6C U8A | 0.674
144 | G6C U8A G51A | ≤ 0.5

Row | Variant | yeast fitness
145 | G6C U8C G58C | 0.685
146 | G6C U13C C24G C34U U53C C55G C62A | ≤ 0.5
147 | G6C U13C G50A | ≤ 0.5
148 | G6C U13G | 0.56
149 | G6C U16G A45U | 0.584
150 | G6C U16G C27U | ≤ 0.5
151 | G6C U19G G48C | ≤ 0.5
152 | G6C U26C A43C A57G C66U | ≤ 0.5
153 | G6C U28C A36C G51A C66A | ≤ 0.5
154 | G6C U28G | 0.644
155 | G6C U32C A36C | ≤ 0.5
156 | G6C U47C C61U | 0.533
157 | G6U A70C | 0.813
158 | G6U C27U G56A C61U | ≤ 0.5
159 | U7A A14C A20G C27U A45U G67A | ≤ 0.5
160 | U7A A14G | 0.709
161 | U7A A14G C31U G39C A40C A45U G68C | 0.555
162 | U7A A14U A15C U32C C46U G51C | ≤ 0.5
163 | U7A A14U A36U G50C U54A G56A C61A | ≤ 0.5
164 | U7A A14U U16C A42U | ≤ 0.5
165 | U7A A15C C27A U47C | ≤ 0.5
166 | U7A A15G C34G | ≤ 0.5
167 | U7A A15G G23A G51A C55A C66U | ≤ 0.5
